By inhibition in vivo is commonly meant the relative decrease from the control value, in per cent. As usually defined, the inhibition is the change of the read-out against control, counted positive when it falls. What is called ED50 is the dose at which the effect has come halfway, by size or by number of responders.

Activity calls are given as the source filed them. No cut-off for these calls is given here.

In series [1] the test system is Plasmodium berghei. The series is described as follows: Antimalarial activity against Plasmodium berghei KBG-173 infected in Swiss(CD-1) mouse assessed as survival at 0.25 mg/kg/day, po treated for 3 days measured on day 34. In kind it is functional, organism-based. A digest of the protocol:
(§1)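 CD-1 mice, 5 weeks old, male or female, groups of five, infected with 5 × 10^4 P. berghei KBG-173 parasitized erythrocytes. Drug in 0.5% hydroxyethylcellulose/0.1% Tween 80, given orally once daily on days 3, 4 and 5 post-infection. Parasitemia from blood films on day +6. Read-out also includes increase in mean survival time over controls and survivors at day +34.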

Series [2] relates to Canis familiaris. The series can be described thus: Toxicity in Beagle dog assessed as survival at 5.3 mg/kg/day, po after 4 days. Particulars: in vivo, 96 h. In kind it is organism-based, Canis lupus familiaris. The arrangement: route oral. The gist of the method:
(§2)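 Beagle dogs, 8-9 months old, given drug as bulk powder in gelatin capsules orally on days 1-4, at 0.0116 mmol/kg/day as base. Daily clinical observation. Methemoglobin measured by co-oximetry from jugular or cephalic blood, predose on days 1, 2 and 4, then through day 29.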

Series [3] deals with Pneumocystis carinii. The series can be described thus: Antimicrobial activity against Pneumocystis carinii infected BALB/c mouse at 0.25 mg/kg/day, po after 21 days administered 4 weeks postinfection by Giemsa staining method. The format is functional, organism-based. A digest of the protocol:
(§3)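 Female BALB/c mice, 6-8 weeks, immunosuppressed with dexamethasone […] in drinking water, then inoculated transtracheally with 10^6 P. carinii. From 4 weeks post-inoculation, drug given in drinking water for 3 weeks, 10 mice/group, intake monitored. Lung impression smears stained with Giemsa or methenamine silver, read blinded. Graded 0-5 on a log scale; group mean ± SE.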

For series [4], the system named is Leishmania donovani. The series can be described thus: Antileishmanial activity against Leishmania donovani HU3 infected in mouse assessed as inhibition of parasites in liver at 0.4 mg/kg/day, po treated for 5 days administered 7 days postinfection measured after 14 days post-infection. The format is functional. The gist of the method:
(§4)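 L. donovani HU3 amastigotes, 1 × 10^7 given IV to mice. From day 7 post-infection, dosed orally once daily for 5 days in 0.25% methylcellulose-10% ethanol; reference stibogluconate given SC. Mice killed at day 14 post-infection. Parasite burden counted on liver impression smears against untreated controls. ED50 from linear regression, with 95% confidence limits.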

Series [5] deals with Canis familiaris. The series can be described thus: Toxicity in Beagle dog assessed as survival at 6.7 mg/kg/day, po after 4 days. The format is organism-based, Canis lupus familiaris. The arrangement: route oral. The note with it: in vivo, 96 h. The gist of the method:
as §2

Series [6] concerns Leishmania donovani. The series can be described thus: Antileishmanial activity against Leishmania donovani HU3 infected in mouse assessed as inhibition of parasites in liver at 5 mg/kg/day, po treated for 5 days administered 7 days postinfection measured after 14 days post-infection. The format is functional. A digest of the protocol:
as §4

The subject of series [7] is Pneumocystis carinii. The series can be described thus: Antimicrobial activity against Pneumocystis carinii infected BALB/c mouse at 0.1 mg/kg/day, po after 21 days administered 4 weeks postinfection by methenamine silver nitrate staining method. In kind it is functional, organism-based.
Series [8] deals with Pneumocystis carinii. The series is described as follows: Antimicrobial activity against Pneumocystis carinii infected BALB/c mouse at 1.3 mg/kg/day, po after 21 days administered 4 weeks postinfection by Giemsa staining method. The format is functional, organism-based. The gist of the method: as §3
The subject of series [9] is Plasmodium berghei. The series can be described thus: Antimalarial activity against Plasmodium berghei KBG-173 infected in Swiss(CD-1) mouse assessed as parasitemia at 0.25 mg/kg/day, po treated for 3 days measured on day 6.
In series [10] the test system is Plasmodium berghei. The series can be described thus: Antimalarial activity against Plasmodium berghei KBG-173 infected in Swiss(CD-1) mouse assessed as mean survival time at 0.25 mg/kg/day, po treated for 3 days. The format is functional. A digest of the protocol:
as §1

The subject of series [11] is Plasmodium berghei. The series can be described thus: Antimalarial activity against Plasmodium berghei KBG-173 infected in Swiss(CD-1) mouse assessed as parasitemia at 1 mg/kg/day, po treated for 3 days measured on day 6.
Series [12] concerns Leishmania donovani. The series is described as follows: Antileishmanial activity against Leishmania donovani HU3 infected in mouse assessed as inhibition of parasites in liver at 10 mg/kg/day, po treated for 5 days administered 7 days postinfection measured after 14 days post-infection. The format is functional. A digest of the protocol:
as §4

Series [13] deals with Pneumocystis carinii. The series is described as follows: Antimicrobial activity against Pneumocystis carinii infected BALB/c mouse at 1.3 mg/kg/day, po after 21 days administered 4 weeks postinfection by Giemsa staining. In kind it is functional, organism-based. A digest of the protocol:
as §3

Series [14] relates to Plasmodium berghei. The series is described as follows: Antimalarial activity against Plasmodium berghei KBG-173 infected in Swiss(CD-1) mouse assessed as survival at 1 mg/kg/day, po treated for 3 days measured on day 34. In kind it is functional, organism-based. The gist of the method: as §1
Series [15] has as its system Plasmodium berghei. The series can be described thus: Antimalarial activity against Plasmodium berghei KBG-173 infected in Swiss(CD-1) mouse assessed as mean survival time at 1 mg/kg/day, po treated for 3 days. In kind it is functional. The gist of the method: as §1
Series [16] deals with Canis familiaris. The series is described as follows: Toxicity in Beagle dog assessed as increase in methemoglobin level at 6.4 mg/kg/day, po between 7 to 11 days. More on the design: route oral. The note with it: in vivo. In kind it is organism-based, Canis lupus familiaris. The gist of the method: as §2
A further series concerns Mus musculus. The series is described as follows: Toxicity in Plasmodium berghei KBG-173 infected Swiss(CD-1) mouse at 64 mg/kg/day, po treated for 3 days. The format is organism-based. The arrangement: route oral. The note with it: in vivo, 72 h. The gist of the method: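 CD-1 mice infected with 5 × 10^4 P. berghei KBG-173 parasitized erythrocytes. Drug in 0.5% hydroxyethylcellulose/0.1% Tween 80, given orally on days 3-5 post-infection, 7 mice per dose. Blood films on day +6 and weekly to day +60. Mortality tabulated for 60 days; blood-film-negative survivors counted as cured.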

For series [17], the system named is Canis familiaris. The series can be described thus: Toxicity in Beagle dog assessed as survival at 6.4 mg/kg/day, po after 4 days. In kind it is organism-based, Canis lupus familiaris. The arrangement: route oral. Particulars: in vivo, 96 h. The gist of the method: as §2
In series [18] the test system is Leishmania donovani. The series is described as follows: Antileishmanial activity against Leishmania donovani HU3 infected in mouse assessed as inhibition of parasites in liver at 100 mg/kg/day, po treated for 5 days administered 7 days postinfection measured after 14 days. In kind it is functional. The gist of the method:
as §4

The test system of series [19] is Pneumocystis carinii. The series can be described thus: Antimicrobial activity against Pneumocystis carinii infected BALB/c mouse at 0.25 mg/kg/day, po after 21 days administered 4 weeks postinfection by methenamine silver nitrate staining method. The format is functional, organism-based. A digest of the protocol:
as §3

Series [20] has as its system Leishmania donovani. The series can be described thus: Antileishmanial activity against Leishmania donovani HU3 infected in mouse assessed as inhibition of parasite burden at 5 mg/kg/day, sc for 5 days administered 7 days post-infection measured 14 days post-infection. In kind it is functional, organism-based. The gist of the method: (§5)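 Mice infected intravenously with 1 × 10^7 L. donovani (MHOM/ET/67/HU3) amastigotes. Starting 7 days post-infection, sodium stibogluconate was given subcutaneously once daily for 5 days, with doses expressed as SbV. Mice were killed 14 days post-infection. Parasite burdens were counted on liver impression smears and compared with an untreated control group. ED50 was obtained by linear regression.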

The subject of series [21] is Leishmania donovani. The series is described as follows: Antileishmanial activity against Leishmania donovani HU3 infected in mouse assessed as inhibition of parasite burden at 15 mg/kg/day, sc for 5 days administered 7 days post-infection measured 14 days post-infection. In kind it is functional, organism-based. A digest of the protocol: as §5
The test system of series [22] is Leishmania donovani. The series is described as follows: Antileishmanial activity against Leishmania donovani HU3 infected in mouse assessed as inhibition of parasite burden at 45 mg/kg/day, sc for 5 days administered 7 days post-infection measured 14 days post-infection. In kind it is functional, organism-based. The gist of the method:
as §5

The test system of series [23] is Leishmania donovani. The series is described as follows: Antileishmanial activity against Leishmania donovani HU3 infected in mouse assessed as inhibition of parasite burden administered subcutaneously once daily for 5 days after 7 days post-infection measured 14 days post-infection. In kind it is functional, organism-based. A digest of the protocol:
as §5

Series [24] has as its system Pneumocystis carinii. The series is described as follows: Antimicrobial activity against Pneumocystis carinii infected BALB/c mouse at 2 mg/kg/day, po after 21 days administered 4 weeks postinfection by Giemsa staining method. In kind it is functional, organism-based.
Series [25] concerns Canis familiaris. The series can be described thus: Toxicity in Beagle dog assessed as increase in methemoglobin level at 5.3 mg/kg/day, po measured on day 5. The format is organism-based, Canis lupus familiaris. The arrangement: route oral. Particulars: in vivo. A digest of the protocol:
(§6)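 Male beagles aged 8–9 months (n = 2) received oral primaquine diphosphate as bulk drug in gelatin capsules on days 1–4 (0.0116 mmol/kg/day as base), dosed by day-1 body weight. Jugular or cephalic blood was drawn before dosing on days 1, 2 and 4, then on days 5, 7, 9, 11, 15, 18, 21, 25 and 29. Methemoglobin was measured by co-oximeter absorbance at four wavelengths.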

Series [26] deals with Canis familiaris. The series can be described thus: Toxicity in Beagle dog assessed as methemoglobin level at 5.3 mg/kg/day, po after 2 weeks. In kind it is organism-based, Canis lupus familiaris. The arrangement: route oral. Particulars: in vivo, 336 h. The gist of the method: as §6
The subject of series [27] is Pneumocystis carinii. The series is described as follows: Antimicrobial activity against Pneumocystis carinii infected BALB/c mouse at 2 mg/kg/day, po after 21 days administered 4 weeks postinfection by methenamine silver nitrate staining method. In kind it is functional, organism-based.

Consider `COc1cc(NC(C)CCCN)c2nccc(C)c2c1Oc1ccc(Cl)c(Cl)c1.O=C(O)CCC(=O)O` (racemic), for which the result in the series with Plasmodium berghei [1], in the series with Pneumocystis carinii [3], in the series on Pneumocystis carinii [7], with Pneumocystis carinii [8], in the series on Pneumocystis carinii [13] and in the series on Plasmodium berghei [14] was Active. The outcome in the series with Pneumocystis carinii [19] was Active. Besides, the Activity entry in the series on Canis familiaris [2] is reported as “Non-toxic”; in the series on Canis familiaris [5] it was “Non-toxic”; in the series on Plasmodium berghei [9], 4.8%; with Plasmodium berghei [11] it was 0.1%; in the series with Canis familiaris [16] it was “Toxic”; in the series on Mus musculus, “Toxic”. Moreover, the Activity result in the series with Canis familiaris [17] is reported as “Non-toxic”. Moreover, the inhibition in vivo at 0.4 mg/kg/day with Leishmania donovani [4] was found to be 34.1%. Moreover, the inhibition in vivo at 5 mg/kg/day in the series with Leishmania donovani [6] was 99.2%. Further, the values for the MST in the series with Plasmodium berghei [10] and in the series on Plasmodium berghei [15] were 11.6 days and 10.2 days, respectively. The inhibition in vivo at 10 mg/kg/day with Leishmania donovani [12] turned out to be 99.8%. Moreover, in the series with Leishmania donovani [18], the inhibition in vivo at 100 mg/kg/day was determined as 99%.
On to Sodium stibogluconate, for which the inhibition was 13.8% in the series on Leishmania donovani [20], 59.4% in the series with Leishmania donovani [21] and 99.3% with Leishmania donovani [22]. In the series on Leishmania donovani [23], the ED50 is 27.7 mg/kg. Besides, in the series with Leishmania donovani [23], the ED90 was more than 45 mg/kg.
Turning to `COc1cc(NC(C)CCCN)c2ncccc2c1` (centres undefined) [PRIMAQUINE], the outcome with Pneumocystis carinii [24] and with Pneumocystis carinii [27] was inactive. Also, the Activity entry in the series on Canis familiaris [25] is “Toxic”; in the series on Canis familiaris [26], “Non-toxic”.

(Values after ChEMBL document CHEMBL1649109, “Antiparasitic activities and toxicities of individual enantiomers of the 8-aminoquinoline 8-[(4-amino-1-methylbutyl)amino]-6-methoxy-4-methyl-5-[3,4-dichlorophenoxy]quinoline succinate” (Antimicrob Agents Chemother, 2008).)
